Compound activity as filed in PubChem.
The list is not random: actives were taken first. Their share in the collection is about 5.1%.
STAT3 inh-1 = IL-6 driven STAT3 reporter inhibitors, primary screen, U3A cells, luciferase, luminescence, MLSCN library | IL-6 STAT3-luciferase reporter; host cell line lacks STAT1 | inhibition, % at 5.5 µM | 190,000 compounds, 0.89% hits | AID 862, 2007;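 active = inhibition above the mean inhibition across all screened compounds plus 3 SD, cut at about 44% in these data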
NF-kB neuron act = activators of NF-kB expression in neurons, primary screen, cell-based, HTS | fold change at 12.5 µM | human neuronal cells, NF-kB reporter expression; hits give high values | AID 1239, 2008 | 190,000 compounds, 1.6% hits; in the data active = fold change above about 3.3
STAT3 activator = IL-6 driven STAT3 reporter potentiators, primary screen, U3A cells, luciferase, luminescence, MLSCN library | IL-6 STAT3-luciferase reporter; 100% = signal with IL-6 EC80 alone | activation (% of control), % at 5.6 µM | 190,000 compounds, 0.91% hits | AID 871, 2007;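 active = activation above the screen-wide mean of compound activation plus 3 SD, cut at about 130% in these data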
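Material: STAT3-luciferase reporter U3A cells. Controls: IL-6-treated wells, 100% activation. Read-out: % activation versus median of IL-6-stimulated wells. Probe or stimulus: IL-6 stimulus at 33 ng/mL final. Timing: compound 1 h, then IL-6 6 h at 37 °C. Signal: reporter luminescence signal.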
APP 5'UTR act = activators of APP 5'UTR luciferase reporter, primary screen, SH-SY5Y cells; 190,000 compounds, 1% hits; SH-SY5Y APP 5'UTR luciferase reporter, luminescence; zero percent = DMSO vehicle wells; activation, % at 2 µM; AID 1276, 2008;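 active = activation above a set limit, based on mean plus 3 SD of controls, cut at about 140% in these data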
STAT1 activator = STAT1 signaling activators, primary screen, cell-based, HTS, luciferase reporter. NIH 3T3 STAT1-luciferase reporter, IFN-gamma, luminescence; 100% = IFN-gamma alone, no compound. activation (% of control), % at 5.5 µM. 200,000 compounds, 2.6% hits. AID 932, 2007;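 active = activation above the screen-wide mean activation plus 3 SD, cut at about 130% in these data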
STAT1 blocker = STAT1 signaling inhibitors, primary screen, cell-based, HTS, luciferase reporter | 200,000 compounds, 0.35% hits | inhibition, % at 5.5 µM | NIH 3T3 STAT1-luciferase reporter, IFN-gamma, luminescence;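 active = inhibition above a set limit, the mean inhibition across all tested compounds plus 3 SD, cut at about 34% in these data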
STAT3 inh-2 = STAT3 reporter inhibitors, retest of hits, confirmation, U3A cells, luciferase, luminescence | shares compounds with STAT3 inh-1 | IL-6 STAT3 luciferase reporter; cell line lacks STAT1 | inhibition, % at 5.7 µM | 1,200 compounds, 45% hits | AID 1265, 2008;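 active = inhibition above the hit cutoff computed for the primary STAT3 screen, cut at about 44% in these data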
NFkB inh 2 = NF-kB reporter inhibitors in human cells, confirmation, counter-screen for STAT3 inhibitor project, cell-based, HEK293T, luciferase, TNF-alpha stimulus; shares compounds with STAT3 inh-1; TNF-alpha induced; inhibition, % at 5.7 µM; 1,200 compounds, 36% hits; AID 1308, 2008;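 active = inhibition above the mean of solvent-only control wells plus 3 SD, cutoff set per campaign, cut at about 13% in these data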
STAT1 inh STAT3c = STAT1 reporter inhibitors, IFN-gamma induced, confirmation, counter-screen for STAT3 inhibitor project, cell-based, NIH 3T3, luciferase luminescence; shares compounds with STAT3 inh-1; NIH 3T3 STAT1-luciferase reporter; inhibition, % at 5.7 µM; 1,200 compounds, 27% hits;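 active = inhibition above the mean plus 3 SD of solvent-only control wells, limit set per screening run, cut at about 16% in these data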
Numbers stand for hits.

Results for O=C1CC(N2CCSCC2)C(=O)N1CCc1ccccc1 (stereo not given) ?
STAT3 inh-1: inactive; NF-kB neuron act: inactive; STAT3 activator: inactive; APP 5'UTR act: inactive; STAT1 activator: inactive; STAT1 blocker: inactive

How did C=CCNc1nc2c(c(=O)n(C)c(=O)n2C)n1CCCCCC do in these assays?
STAT3 inh-1: 54; NF-kB neuron act: inactive; STAT3 activator: inactive; APP 5'UTR act: inactive; STAT1 activator: inactive; STAT1 blocker: inactive; STAT3 inh-2: 64; NFkB inh 2: 15; STAT1 inh STAT3c: 30

How did Cc1noc(C)c1CSCC(=O)N1CCN(c2ccc(F)cc2)CC1 do in these assays?
STAT3 inh-1: 46; NF-kB neuron act: inactive; STAT3 activator: inactive; APP 5'UTR act: inactive; STAT1 activator: inactive; STAT1 blocker: inactive; STAT3 inh-2: inactive; NFkB inh 2: inactive; STAT1 inh STAT3c: inactive

Results for C=C(C)Cn1c(-c2ccncc2)n[nH]c1=S ?
STAT3 inh-1: inactive; NF-kB neuron act: inactive; STAT3 activator: inactive; APP 5'UTR act: inactive; STAT1 activator: inactive; STAT1 blocker: inactive

How did O=C1N=C(N2CCCC2)CN1c1ccccc1 do in these assays?
STAT3 inh-1: inactive; NF-kB neuron act: inactive; STAT3 activator: inactive; APP 5'UTR act: inactive; STAT1 activator: inactive; STAT1 blocker: inactive

What do the screens show for `CC(=O)c1c(C)[nH]c(C(=O)OCc2ccc(F)cc2Cl)c1C`?
STAT3 inh-1: 48; NF-kB neuron act: inactive; STAT3 activator: inactive; APP 5'UTR act: inactive; STAT1 activator: inactive; STAT1 blocker: inactive; STAT3 inh-2: 54; NFkB inh 2: inactive; STAT1 inh STAT3c: inactive

How did COc1cc(OC)cc(C(=O)Nc2nnc(NC(=S)Nc3ccccc3)s2)c1 do in these assays?
STAT3 inh-1: 61; NF-kB neuron act: inactive; STAT3 activator: inactive; APP 5'UTR act: inactive; STAT1 activator: inactive; STAT1 blocker: inactive; STAT3 inh-2: 59; NFkB inh 2: inactive; STAT1 inh STAT3c: inactive

Results for CC(=O)Nc1c(C(=O)O)[nH]c2ccccc12 ?
STAT3 inh-1: inactive; NF-kB neuron act: inactive; STAT3 activator: inactive; APP 5'UTR act: inactive; STAT1 activator: inactive; STAT1 blocker: inactive

How did COc1cc2c(cc1OC)C(c1ccc(-c3ccc(Cl)cc3Cl)o1)=NCC2 do in these assays?
STAT3 inh-1: 63; NF-kB neuron act: inactive; STAT3 activator: inactive; APP 5'UTR act: inactive; STAT1 activator: inactive; STAT1 blocker: inactive; STAT3 inh-2: 53; NFkB inh 2: 16; STAT1 inh STAT3c: inactive

What do the screens show for `COc1cccc(NC(=O)Nc2ccc3c(c2)nc(C)n3C)c1`?
STAT3 inh-1: 54; NF-kB neuron act: 5.7; STAT3 activator: inactive; APP 5'UTR act: inactive; STAT1 activator: inactive; STAT1 blocker: inactive; STAT3 inh-2: inactive; NFkB inh 2: inactive; STAT1 inh STAT3c: inactive

How did O=C(Nc1cc(SCC(O)CO)cc([N+](=O)[O-])c1)c1ccc(-n2cnnn2)cc1 (stereo not given) do in these assays?
STAT3 inh-1: inactive; NF-kB neuron act: inactive; STAT3 activator: inactive; APP 5'UTR act: inactive; STAT1 activator: inactive; STAT1 blocker: inactive

Results for Cc1ccc(-c2cc(C(=O)N3CCCC3)no2)cc1 ?
STAT3 inh-1: 76; NF-kB neuron act: 3.8; STAT3 activator: inactive; APP 5'UTR act: 208; STAT1 activator: inactive; STAT1 blocker: inactive; STAT3 inh-2: 48; NFkB inh 2: 16; STAT1 inh STAT3c: inactive

Results for COc1ccc(C(=O)Nc2nc(-c3cccs3)c(NC(C)=O)s2)cc1 ?
STAT3 inh-1: inactive; NF-kB neuron act: inactive; STAT3 activator: inactive; APP 5'UTR act: inactive; STAT1 activator: inactive; STAT1 blocker: inactive

How did Cc1sc2ncnc(NC3CCN(Cc4ccccc4)CC3)c2c1C do in these assays?
STAT3 inh-1: 45; NF-kB neuron act: inactive; STAT3 activator: inactive; APP 5'UTR act: inactive; STAT1 activator: inactive; STAT1 blocker: inactive; STAT3 inh-2: 62; NFkB inh 2: 16; STAT1 inh STAT3c: 25

Results for Cc1cccc(C)c1NC(=O)COc1ccc2c(C)c(Cc3ccccc3)c(=O)oc2c1 ?
STAT3 inh-1: inactive; NF-kB neuron act: inactive; STAT3 activator: inactive; APP 5'UTR act: inactive; STAT1 activator: inactive; STAT1 blocker: inactive

How did Cc1oc(-c2ccc(Cl)cc2)nc1CN1CCCC(C(=O)N2CCN(C(=O)c3ccco3)CC2)C1 (stereo not given) do in these assays?
STAT3 inh-1: 79; NF-kB neuron act: inactive; STAT3 activator: inactive; STAT1 activator: inactive; STAT1 blocker: inactive; STAT3 inh-2: 72; NFkB inh 2: 26; STAT1 inh STAT3c: inactive

Results for Cc1cc(OCC(=O)Nc2ccncc2)cc(C)c1Br ?
STAT3 inh-1: 68; NF-kB neuron act: inactive; STAT3 activator: inactive; APP 5'UTR act: inactive; STAT1 activator: inactive; STAT1 blocker: inactive; STAT3 inh-2: 66; NFkB inh 2: inactive; STAT1 inh STAT3c: inactive

Results for CC(Oc1ccc(Cl)cc1Cl)C(=O)NNC(=O)C(=O)N1CCCCC1 (stereo not given) ?
STAT3 inh-1: inactive; NF-kB neuron act: inactive; STAT3 activator: inactive; APP 5'UTR act: inactive; STAT1 activator: inactive; STAT1 blocker: inactive

Results for Cc1ncsc1CCOC(=O)c1ccc(Cl)cc1 ?
STAT3 inh-1: inactive; NF-kB neuron act: inactive; STAT3 activator: inactive; APP 5'UTR act: inactive; STAT1 activator: inactive; STAT1 blocker: inactive

How did CCCCN1C(C)=CC(=C2C(=O)c3ccccc3C2=O)C=C1C do in these assays?
STAT3 inh-1: 71; NF-kB neuron act: inactive; STAT3 activator: inactive; APP 5'UTR act: 180; STAT1 activator: inactive; STAT1 blocker: inactive; STAT3 inh-2: inactive; NFkB inh 2: inactive; STAT1 inh STAT3c: inactive

How did CCOc1ccc(S(=O)(=O)NCCC(=O)OCC(=O)N2CC(=O)Nc3ccccc32)cc1 do in these assays?
STAT3 inh-1: inactive; NF-kB neuron act: inactive; STAT3 activator: inactive; APP 5'UTR act: inactive; STAT1 activator: inactive; STAT1 blocker: inactive

What do the screens show for `CCCCOCCCNC(=O)c1ccc(OC)cc1`?
STAT3 inh-1: inactive; NF-kB neuron act: inactive; STAT3 activator: inactive; APP 5'UTR act: inactive; STAT1 activator: inactive; STAT1 blocker: inactive
